High-throughput results as filed in PubChem BioAssay.
In the library only some 2.8% were active in any assay of this set; here they are far more common.
MC4R ag barr – agonists of human melanocortin 4 receptor (MC4R) beta-arrestin; P32245; U2OS MC4R beta-arrestin complementation, luminescence; percent of melanotan II response, DMSO zero; activation, % at 8.9 µM; actives 0.98% (n = 360,000);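 active = activation above a per-plate cutoff, the mean activation of sample wells on that plate plus 3 SD, cut at about 8% in these data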
m5-HT2A agonist – mouse HTR2A agonism via beta-arrestin recruitment; P35363; CHO-K1 mHTR2A beta-arrestin complementation, luminescence; percent of 30 µM serotonin response; activation, % at 7.6 µM; actives 0.66% (n = 360,000);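 active = activation above a run cutoff, the mean activation of all tested compounds plus 3 SD, cut at about 14% in these data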;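 note: 0% = plate median of compound wells and 100% = 30 µM serotonin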
MC4R antag cAMP – blocks human MC4R cAMP signaling; P32245; MC4R-expressing cells, MTII-stimulated cAMP, LANCE TR-FRET; inhibition, % at 6.5 µM; actives 0.48% (n = 360,000);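 active = inhibition above its plate's cutoff, the mean of tested wells on that plate plus 3 SD, cut at about 29% in these data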;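 note: 0% = Melanotan II alone and 100% = Melanotan II plus saturating MCL0020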
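System – human MC4R-expressing U2OS cells · Also added – Melanotan II · Dosing – one concentration, 6.5 µM nominal · Timing – 30-min compound, 1-h challenge, 1-h detection, room temperature · Measured by – Eu-cAMP/anti-cAMP TR-FRET, emission 671 nm · Replicates – singlicate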
EBI2 block – blocks human EBI2 receptor beta-arrestin signaling; AID 651636; actives 0.81% (n = 360,000); P32249; EBI2 beta-arrestin recruitment, luminescence, 7a,25-OHC stimulated; inhibition, % at 5 µM; in the data active = inhibition above about 38%;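 note: enzyme fragment complementation signal reports receptor beta-arrestin coupling in cells; 0% = agonist plus DMSO wells and 100% = wells without agonist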
MOR ag counter – counter-screen for mouse HTR2A agonists: human mu opioid receptor agonists. U2OS OPRM1 beta-arrestin PathHunter, luminescence; DMSO 0%, DAMGO 9.3 µM 100%. shares compounds with m5-HT2A agonist. actives 5.3% (n = 2,300). activation, % at 9.3 µM;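 active = mean activation above the mean of DMSO-only wells plus 3 SD, cut at about 0.5% in these data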
Target sequence (P35372 whole entry, looked up): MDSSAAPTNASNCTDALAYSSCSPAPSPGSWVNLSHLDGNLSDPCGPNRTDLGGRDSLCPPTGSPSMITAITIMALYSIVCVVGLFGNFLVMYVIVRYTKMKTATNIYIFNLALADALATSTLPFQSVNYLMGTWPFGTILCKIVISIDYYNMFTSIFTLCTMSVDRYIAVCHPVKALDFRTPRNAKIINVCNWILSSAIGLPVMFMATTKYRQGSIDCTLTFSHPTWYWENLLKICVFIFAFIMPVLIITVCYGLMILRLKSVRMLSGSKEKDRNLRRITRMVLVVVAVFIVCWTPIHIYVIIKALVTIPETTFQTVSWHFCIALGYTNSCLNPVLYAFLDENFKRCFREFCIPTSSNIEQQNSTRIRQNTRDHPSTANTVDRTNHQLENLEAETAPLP
m5-HT2A ag conf – confirmation of mouse HTR2A serotonin receptor agonists | shares compounds with m5-HT2A agonist | CHO-K1 PathHunter beta-arrestin recruitment, luminescence; DMSO 0%, 30 µM serotonin 100% | activation, % at 7.6 µM | actives 19% (n = 2,300) | AID 624381;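 active = mean activation across triplicates above the hit threshold derived in the original primary screen, cut at about 15% in these data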
* hit, by the source's call; / = not tested or not shown.

SMILES	MC4R ag barr	m5-HT2A agonist	MC4R antag cAMP	EBI2 block	MOR ag counter	m5-HT2A ag conf
COc1cc(-c2nc3cnccn3c2NC(C)(C)CC(C)(C)C)ccc1O	2.9	4.5	1.6	2.2	/	/
COc1ccccc1C1(CC(=O)N2CCCCC2)CCOC(C(C)C)C1 (configuration not stated)	4.9	0.9	-0.1	9.4	/	/
O=C(Nc1ccccc1OC(F)F)c1ccc(N2CCCC2=O)cc1	-0.8	0.3	5.2	-3.3	/	/
CCOC(=O)[C@]12CCCC=C1N(Cc1cccc3ccccc13)C(=O)[C@H](CC(=O)N1CCC(c3ccccc3)CC1)C2	/	17.0*	/	20.2	-0.6	-1.8
CN(CC(=O)Nc1ccc(N2CCOCC2)cc1)C(=O)CSc1ccc(F)cc1	-3.0	6.0	3.3	1.7	/	/
O=C(c1ccc(NC2=NC3CS(=O)(=O)CC3S2)cc1)N1CCN(c2ccccc2F)CC1 (configuration not stated)	0.0	23.7*	2.5	-8.7	-0.6	-4.2
COc1ccc(S(=O)(=O)N2CCCCCC2)cc1C(=O)N1CCN(c2ccccc2C)CC1	-2.0	-10.6	0.3	3.3	/	/
CCn1c(=S)[nH]c2c(=O)n(C)c(=O)n(C)c21	-0.6	17.2*	6.2	-7.1	0.3	3.4
O=C(CN1CCN(c2ccccn2)CC1)Nc1ccccc1	0.5	9.8	2.1	-3.5	/	/
CC1CCC(C(C)C)C(OC(=O)C[n+]2cccc(C(N)=O)c2)C1 (configuration not stated)	0.7	2.8	9.5	-1.5	/	/
O=C(Nc1nnc(C2CC2)s1)c1cccc(S(=O)(=O)N2CC(c3ccccc3)CC2=O)c1 (configuration not stated)	-1.5	17.1*	8.8	-1.9	-0.6	-6.4
CC(=O)c1cccc(NC(=O)CSc2nnc(-c3ccncc3)o2)c1	-0.7	0.8	1.9	7.7	/	/
Brc1ccc(Nc2nc(-c3cccnc3)cs2)cc1	5.6	-7.1	5.8	28.1	/	/
COc1ccc(CNC(=O)CCCn2nc(C)n3ccnc3c2=O)cc1	-1.2	25.4*	3.3	-3.0	-0.7	-3.1
BrC(/C=N/N1CCN(Cc2ccccc2)CC1)=C/c1ccccc1	0.1	23.6*	-0.7	6.2	-0.5	0.0
COc1ccc(C(=O)Nc2ccc(OC)c([N+](=O)[O-])c2)cc1Br	-1.2	24.2*	-5.7	-0.5	-0.5	13.8
COc1ccccc1S(=O)(=O)N(C)C[C@H]1OCc2cnnn2CCCC(=O)N([C@H](C)CO)C[C@H]1C	-1.7	-0.5	11.2	-2.7	/	/
CC(CN1CCCCC1)C(=O)NNC(=O)C12CC3CC(CC(C3)C1)C2 (configuration not stated)	1.1	16.0*	2.6	-1.8	-0.4	-2.9
O=C(Nc1cccc(-c2nc3cccnc3s2)c1)c1ccco1	-0.1	-2.4	-2.1	3.0	/	/
CCc1nc2ccc(C(=O)N(C)Cc3ccco3)cn2c1N(C)Cc1ccc(OC)cc1	0.0	1.0	0.5	-10.8	/	/
CC(CCc1ccccc1)NC(=O)CN1CCc2ccccc2C1 (configuration not stated)	2.8	25.3*	-4.3	-7.5	-0.6	60.3*
O=C(CN1CCN(c2ccccn2)CC1)Nc1cccc(S(=O)(=O)N2CCCC2)c1	-1.0	19.4*	4.5	-0.1	0.2	69.1*
CCOC(=O)c1[nH]c2ccccc2c1NC(=O)Nc1ccc(OC)cc1	-2.8	25.0*	-5.3	2.2	-0.3	0.0
S=c1[nH]c(-c2ccccc2)cn1/N=C/c1ccccc1Br	-2.5	0.9	5.4	14.9	/	/
Cc1cc(C)n(/N=C/c2ccc(O)cc2)c(=O)c1C#N	-2.7	20.3*	13.1	-1.2	-0.6	-3.8
SMILES	MC4R ag barr	m5-HT2A agonist	MC4R antag cAMP	EBI2 block	MOR ag counter	m5-HT2A ag conf
CCC(C(=O)NC(C)(C)C)n1c(C(c2ccccc2)c2ccccc2)nc2ccccc21 (configuration not stated)	/	-2.4	/	11.1	/	/
CCOc1cc(N2CCOCC2)c(OCC)cc1NC(=O)CN1C(=O)NC(CC)(c2ccc(F)cc2)C1=O (configuration not stated)	0.9	15.2*	-2.4	-2.3	-0.6	1.4
CC(=O)c1cc(C#N)c(NCc2ccccc2)nc1C	1.3	3.7	-6.9	-4.8	/	/
Cc1cccc(NS(=O)(=O)c2ccc(C(=O)N3CCN(c4ccccc4O)CC3)cc2)c1C	-0.8	16.4*	-2.8	-22.4	0.5*	5.1
CCOC(=O)CCCNC(=O)COc1ccccc1C#N	-1.7	19.2*	2.9	-10.1	0.0	10.4
CC(C)[C@@H]1Cc2[nH][nH]c(=O)c2[C@H](c2ccc(F)cc2)O1	/	-4.6	/	-5.1	/	/
CN1C(=O)CN(CCN2CC(=O)N(C)C(=O)C2)CC1=O	-1.2	0.1	18.5	-9.7	/	/
CCN(CC)C(=O)Cn1cc(C(=O)C(=O)N2CCN(C)CC2)c2ccccc21	-2.9	16.4*	-1.6	3.0	-0.7	0.3
COc1ccc(NC(=O)CN(c2ccc(C(C)C)cc2)S(=O)(=O)c2c(C)noc2C)cc1OC	0.3	14.8*	0.3	-7.1	-0.5	-0.2
COc1cccc2c1Oc1ncccc1N(C(=O)CCC(=O)NCc1ccccc1Cl)C2	-0.8	17.3*	0.9	-4.3	-0.5	0.9
Cc1ccc(-n2c(N)c(C(=O)NCc3ccco3)sc2=S)cc1	-3.4	-4.2	-2.0	-2.2	/	/
COc1ccc(CC(=O)Nc2cc(C)on2)cc1OC	2.0	14.7*	11.1	-7.1	-0.8	-1.5
COc1cc(CNc2ncnc3c2ncn3[C@H]2CN(Cc3ccc(Cl)cc3)C[C@@H](CO)O2)cc(OC)c1OC	-0.1	5.0	6.1	3.4	/	/
O=C(COc1ccccc1)N1CCN(c2ccccc2)CC1	-2.6	-2.7	-2.0	30.3	/	/
COc1ccc(C(=O)c2no[n+]([O-])c2C(=O)c2ccc(OC)cc2)cc1	8.0	-3.3	1.5	8.1	/	/
CCOC(=O)C1(C)CCCCCN1C(=O)c1ccc(OC)cc1 (configuration not stated)	0.5	15.7*	5.7	1.9	-0.7	-3.9
CC(=O)N1c2ccc(S(=O)(=O)NCCC(=O)Nc3ncccc3C)cc2CC1C (configuration not stated)	-0.9	14.7*	-5.3	6.6	-0.7	-3.8
O=C(NC1CCCCC1)C(C1CC1)n1c(=O)c(-c2ccco2)nc2ccccc21 (configuration not stated)	/	16.4*	/	10.7	-0.9	-2.6
COCCN(Cc1ccccc1)C(=O)c1ccc(C(=O)c2ccccc2)cc1	-3.1	22.3*	-2.1	12.3	-0.2	-2.0
